Experiment [1] deals with T1, Cannabinoid receptor 2 (Homo sapiens, UniProt P34972). Put plainly: Displacement of [3H]CP55,940 from human CB2 receptor expressed in CHO cells after 2 hrs by liquid scintillation counter. It is filed as cell-based.
The target of experiment [2] is T2, Cannabinoid receptor 1 (Homo sapiens, UniProt P21554). Put plainly: biochemical. Format: cell-based, CHO.
The target in experiment [3] is T2, Cannabinoid receptor 1. Put plainly: Displacement of [3H]CP55,940 from human CB1 receptor expressed in CHO cells at 10 uM after 2 hrs by liquid scintillation counter. Format: cell-based. The gist of the method: (§1)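 The screen used CHO cell membranes expressing the human receptor (50 μg protein), [3H]CP55,940 at 0.1 nM final and compound at 10 μM in 50 mM Tris, 3 mM MgCl2, 0.1% BSA, pH 7.4, with 2.5% DMSO final. Incubation was 2 h at room temperature. Nonspecific binding was taken with 10 μM unlabeled CP55,940. Filtration through PEI-soaked GF/C filters was followed by scintillation counting, and the value is % inhibition of binding.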

Experiment [4] deals with T1, Cannabinoid receptor 2. Put plainly: Displacement of [3H]CP55,940 from human CB2 receptor expressed in CHO cells at 10 uM after 2 hrs by liquid scintillation counter. It is filed as cell-based. In short, it runs like this:
as §1

The target in experiment [5] is T1, Cannabinoid receptor 2. Put plainly: Agonist activity at human CB2 receptor expressed in CHO cells assessed as inhibition of forskolin-stimulated cAMP accumulation using [3H]-cAMP at 1 uM after 5 mins by liquid scintillation counter relative to CP55940. Format: functional, cell-based.
The target in experiment [6] is T2, Cannabinoid receptor 1. The conditions noted are these: CHO, at 1 µM.
Experiment [7] deals with T1, Cannabinoid receptor 2. Put plainly: Agonist activity at human CB2 receptor expressed in CHO cells assessed as inhibition of forskolin-stimulated cAMP accumulation using [3H]-cAMP after 5 mins by liquid scintillation counter. Format: functional, cell-based. The gist of the method: (§2)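 Intact CHO cells stably expressing the receptor (retrovirally transfected, kept in 0.2 mg/mL G418) were seeded 24 h ahead and preincubated 2 h at 37 °C in HBSS. Cells were lysed hot and cAMP was read by competition with [3H]cAMP for bovine adrenal binding protein, filtered and counted. EC50 came from full concentration-response curves, three independent experiments in duplicate.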

Experiment [8] has as its target T2, Cannabinoid receptor 1. Put plainly: Agonist activity at human CB1 receptor expressed in CHO cells assessed as inhibition of forskolin-stimulated cAMP accumulation using [3H]-cAMP after 5 mins by liquid scintillation counter. Format: functional, cell-based. In short, it runs like this:
as §2

Another experiment has as its system CHO. Put plainly: Selectivity ratio of Ki for human CB1 receptor to Ki for human CB2 receptor expressed in CHO cells. Format: cell-based.

A value given as a limit tells only on which side of the number the result lay.

T2 sequence (P21554 whole entry): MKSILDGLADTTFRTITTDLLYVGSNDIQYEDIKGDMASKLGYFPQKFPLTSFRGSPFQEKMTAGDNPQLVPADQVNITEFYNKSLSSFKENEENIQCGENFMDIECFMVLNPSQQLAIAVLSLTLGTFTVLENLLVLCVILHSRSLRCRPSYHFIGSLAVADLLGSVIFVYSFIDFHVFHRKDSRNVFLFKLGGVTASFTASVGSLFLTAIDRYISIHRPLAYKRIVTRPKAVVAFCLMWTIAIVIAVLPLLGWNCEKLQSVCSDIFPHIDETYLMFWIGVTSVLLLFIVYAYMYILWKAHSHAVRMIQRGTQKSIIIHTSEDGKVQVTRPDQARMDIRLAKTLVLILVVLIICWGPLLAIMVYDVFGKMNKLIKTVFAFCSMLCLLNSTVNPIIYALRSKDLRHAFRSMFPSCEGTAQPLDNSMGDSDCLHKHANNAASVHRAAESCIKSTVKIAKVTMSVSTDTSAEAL
T1 sequence (P34972 whole entry): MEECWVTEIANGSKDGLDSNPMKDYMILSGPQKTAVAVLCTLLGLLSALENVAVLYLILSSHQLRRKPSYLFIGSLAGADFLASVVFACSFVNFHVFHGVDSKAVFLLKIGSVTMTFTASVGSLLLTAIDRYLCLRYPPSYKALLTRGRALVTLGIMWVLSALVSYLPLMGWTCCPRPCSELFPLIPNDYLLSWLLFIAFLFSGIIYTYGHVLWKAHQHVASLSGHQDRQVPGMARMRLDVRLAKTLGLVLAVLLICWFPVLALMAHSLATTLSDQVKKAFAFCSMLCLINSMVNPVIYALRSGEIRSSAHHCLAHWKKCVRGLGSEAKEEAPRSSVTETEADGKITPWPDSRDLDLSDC

As for `CCCCCCCC(C)(C)c1cc(OC)c2cc(Cc3ccccc3OC)c(=O)oc2c1`, the Ki at Cannabinoid receptor 2 [1] and on Cannabinoid receptor 1 [2] was 10000 nM in each case. Besides, the inhibition on Cannabinoid receptor 1 [3] was determined as 51%; on Cannabinoid receptor 2 [4], 47%.

Regarding `Cc1ccc(Cc2cc3c(O)cc(C)cc3oc2=O)cc1`, the Ki at Cannabinoid receptor 2 [1] and on Cannabinoid receptor 1 [2] was greater than 10000 nM each time. Also, the inhibition at Cannabinoid receptor 1 [3] turned out to be 30%; at Cannabinoid receptor 2 [4] it was 23%.

Consider `CCCCCc1cc(O)c2cc(Cc3ccccc3)c(=O)oc2c1`, for which the Ki turned out to be 1680 nM at Cannabinoid receptor 2 [1] and 1270 nM on Cannabinoid receptor 1 [2]. Further, the inhibition at Cannabinoid receptor 2 [5] and at Cannabinoid receptor 1 [6] was 0% in each case.

Take `CCCCC1(c2cc(OC)c3cc(Cc4ccccc4OC)c(=O)oc3c2)CCCC1`: the Ki is 1140 nM on Cannabinoid receptor 2 [1] and 598 nM at Cannabinoid receptor 1 [2]. Further, the inhibition was determined as 3% at Cannabinoid receptor 2 [5] and 110% at Cannabinoid receptor 1 [6].

Regarding `CCCCCCC(C)(C)c1cc(O)c2cc(Cc3ccccc3O)c(=O)oc2c1`, the Ki on Cannabinoid receptor 2 [1] came out at 210 nM; at Cannabinoid receptor 1 [2], 244 nM. Moreover, the inhibition on Cannabinoid receptor 2 [5] is 76%; against Cannabinoid receptor 1 [6], 0%. Also, the EC50 on Cannabinoid receptor 2 [7] is 54 nM.

Regarding `CCCCCCCC(C)(C)c1cc(O)c2cc(Cc3ccccc3O)c(=O)oc2c1`, the Ki on Cannabinoid receptor 2 [1] is 292 nM; at Cannabinoid receptor 1 [2], 1170 nM. Moreover, the inhibition at Cannabinoid receptor 2 [5] came out at 52%; on Cannabinoid receptor 1 [6], 0%.

For `CCCCCc1cc(OC)c2cc(Cc3ccccc3Cl)c(=O)oc2c1`, the results for the Ki on Cannabinoid receptor 2 [1] and at Cannabinoid receptor 1 [2] were 185 nM and 33 nM, respectively. For the same compound, the inhibition was 47% on Cannabinoid receptor 2 [5] and 6% against Cannabinoid receptor 1 [6].

Take `CCCCCc1cc(O)c2cc(Cc3cccc(Cl)c3)c(=O)oc2c1`: the Ki turned out to be 2200 nM on Cannabinoid receptor 2 [1] and 6390 nM at Cannabinoid receptor 1 [2]. Besides, the figures for the inhibition at Cannabinoid receptor 2 [5] and on Cannabinoid receptor 1 [6] were 0% and 70%, respectively.

`Cc1ccc(C(C)C)c2cc(Cc3ccccc3O)c(=O)oc12`: the inhibitory constant (Ki) on Cannabinoid receptor 2 [1] and on Cannabinoid receptor 1 [2] was greater than 10000 nM in each case. Besides, the results for the inhibition on Cannabinoid receptor 1 [3] and at Cannabinoid receptor 2 [4] were 31% and 24%, respectively.

As for `CCCCCc1cc(O)c2cc(Cc3ccccc3Cl)c(=O)oc2c1`, the Ki is 1940 nM on Cannabinoid receptor 2 [1] and 19100 nM on Cannabinoid receptor 1 [2]. Further, the inhibition on Cannabinoid receptor 2 [5] is 2%; against Cannabinoid receptor 1 [6], 60%.

Consider `CCCCCc1cc(OC)c2cc(Cc3cccc(OC)c3)c(=O)oc2c1`, for which the Ki on Cannabinoid receptor 2 [1] was determined as 143 nM; at Cannabinoid receptor 1 [2], 45 nM. Further, the inhibition at Cannabinoid receptor 2 [5] came to 93%; against Cannabinoid receptor 1 [6] it was 58%. The EC50 on Cannabinoid receptor 1 [8] worked out at 430 nM; at Cannabinoid receptor 2 [7], 92 nM.

In the case of `CCCCCCC(C)(C)c1cc(O)c2cc(Cc3ccccc3)c(=O)oc2c1`, the Ki on Cannabinoid receptor 2 [1] amounted to 465 nM; on Cannabinoid receptor 1 [2], 2630 nM. The results for the inhibition at Cannabinoid receptor 2 [5] and against Cannabinoid receptor 1 [6] were 32% and 84%, respectively.

In the case of `CCCCCc1cc(O)c2cc(Cc3cccc(O)c3)c(=O)oc2c1`, the Ki at Cannabinoid receptor 2 [1] came out at 5150 nM; on Cannabinoid receptor 1 [2], 16200 nM. Further, the inhibition at Cannabinoid receptor 2 [5] and on Cannabinoid receptor 1 [6] was 0% throughout.

Turning to `CCCCC1(c2cc(O)c3cc(Cc4ccccc4O)c(=O)oc3c2)CCCCC1`, the inhibition constant Ki was 49 nM at Cannabinoid receptor 2 [1] and 4890 nM at Cannabinoid receptor 1 [2]. Also, the inhibition on Cannabinoid receptor 2 [5] was found to be 76%; against Cannabinoid receptor 1 [6], 0%. For the same compound, the Ratio Ki in the experiment on CHO was determined as 100. On Cannabinoid receptor 2 [7], the EC50 came out at 179 nM.

On to `COc1cccc(Cc2cc3c(OC)cc(CO[Si](c4ccccc4)(c4ccccc4)C(C)(C)C)cc3oc2=O)c1`, for which the Ki at Cannabinoid receptor 2 [1] and on Cannabinoid receptor 1 [2] was greater than 10000 nM each time. The inhibition at Cannabinoid receptor 1 [3] amounted to 12%; at Cannabinoid receptor 2 [4], 4%.

Consider `COc1cccc(Cc2cc3c(OC)cc(CBr)cc3oc2=O)c1`, for which the Ki at Cannabinoid receptor 2 [1] came to 13300 nM; on Cannabinoid receptor 1 [2] it was 4740 nM. The values for the inhibition on Cannabinoid receptor 2 [5] and at Cannabinoid receptor 1 [6] were 0% and 23%, respectively.

On to `COc1cccc(Cc2cc3c(OC)cc(Br)cc3oc2=O)c1`, for which the Ki is 2450 nM at Cannabinoid receptor 2 [1] and greater than 10000 nM on Cannabinoid receptor 1 [2]. In addition, the figures for the inhibition at Cannabinoid receptor 2 [5], at Cannabinoid receptor 1 [3] and on Cannabinoid receptor 1 [6] were 0%, 38% and 0%, respectively.

With `CCCCC1(c2cc(O)c3cc(Cc4ccccc4O)c(=O)oc3c2)CCCC1`, the Ki came to 68 nM at Cannabinoid receptor 2 [1] and 1580 nM on Cannabinoid receptor 1 [2]. For the same compound, the inhibition stood at 106% on Cannabinoid receptor 2 [5] and 18% on Cannabinoid receptor 1 [6]. Also, the half-maximal effective concentration (EC50) on Cannabinoid receptor 2 [7] is 48 nM.

In the case of `CCCCCc1cc(OC)c2cc(Cc3cccc(Cl)c3)c(=O)oc2c1`, the Ki was found to be 350 nM at Cannabinoid receptor 2 [1] and 637 nM at Cannabinoid receptor 1 [2]. The inhibition at Cannabinoid receptor 2 [5] is 40%; at Cannabinoid receptor 1 [6], 0%.

In the case of `CCCCCc1cc(OC)c2cc(Cc3ccccc3)c(=O)oc2c1`, the Ki was determined as 267 nM at Cannabinoid receptor 2 [1] and 1920 nM on Cannabinoid receptor 1 [2]. Moreover, the inhibition is 47% at Cannabinoid receptor 2 [5] and 58% against Cannabinoid receptor 1 [6]. Moreover, the Ratio Ki in the experiment with CHO came out at 7.

On to `CCCCCc1cc(O)c2cc(Cc3ccccc3C)c(=O)oc2c1`, for which the Ki on Cannabinoid receptor 2 [1] came out at 3570 nM; on Cannabinoid receptor 1 [2], 1640 nM. In addition, the inhibition worked out at 12% at Cannabinoid receptor 2 [5] and 9% against Cannabinoid receptor 1 [6].

`CCCCCCC(C)(C)c1cc(OC)c2cc(Cc3ccccc3OC)c(=O)oc2c1`: the Ki worked out at 3010 nM at Cannabinoid receptor 2 [1] and 1020 nM at Cannabinoid receptor 1 [2]. Besides, the results for the inhibition on Cannabinoid receptor 2 [5] and at Cannabinoid receptor 1 [6] were 30% and 0%, respectively.

Regarding `CCCCCc1cc(O)c2cc(Cc3cccc(C)c3)c(=O)oc2c1`, the Ki amounted to 1760 nM on Cannabinoid receptor 2 [1] and 2170 nM at Cannabinoid receptor 1 [2]. For the same compound, the inhibition at Cannabinoid receptor 2 [5] is 10%; against Cannabinoid receptor 1 [6], 42%.

On to `COc1cccc(Cc2cc3c(OC)cc(CO)cc3oc2=O)c1`, for which the Ki on Cannabinoid receptor 2 [1] and on Cannabinoid receptor 1 [2] was greater than 10000 nM each time. For the same compound, the inhibition on Cannabinoid receptor 1 [3] turned out to be 8%; on Cannabinoid receptor 2 [4], 16%.

Take `CCCCCCC(C)(C)c1cc(OC)c2cc(Cc3ccccc3)c(=O)oc2c1`: the results for the Ki on Cannabinoid receptor 2 [1] and on Cannabinoid receptor 1 [2] were 4120 nM and 1430 nM, respectively. Moreover, the figures for the inhibition on Cannabinoid receptor 2 [5] and against Cannabinoid receptor 1 [6] were 0% and 27%, respectively.

As for `COc1cccc(Cc2cc3c(OC)cccc3oc2=O)c1`, the results for the Ki on Cannabinoid receptor 2 [1] and at Cannabinoid receptor 1 [2] were greater than 10000 nM and 21100 nM, respectively. Also, the inhibition at Cannabinoid receptor 1 [6] was found to be 0%; at Cannabinoid receptor 2 [4] it was 27%.

As to `CCCCCc1cc(OC)c2cc(Cc3cccc(C)c3)c(=O)oc2c1`, the values for the inhibition constant (Ki) at Cannabinoid receptor 2 [1] and on Cannabinoid receptor 1 [2] were 392 nM and 713 nM, respectively. The inhibition at Cannabinoid receptor 2 [5] came out at 50%; on Cannabinoid receptor 1 [6], 0%.

Turning to `CCCCC1(c2cc(OC)c3cc(Cc4ccccc4OC)c(=O)oc3c2)CCCCC1`, the Ki at Cannabinoid receptor 2 [1] and on Cannabinoid receptor 1 [2] was no more than 10000 nM in each case. The inhibition at Cannabinoid receptor 1 [3] came out at 42%; at Cannabinoid receptor 2 [4] it was 45%.

Regarding `CCCCCc1cc(OC)c2cc(Cc3ccccc3C)c(=O)oc2c1`, the Ki came out at 405 nM at Cannabinoid receptor 2 [1] and 22 nM on Cannabinoid receptor 1 [2]. Moreover, the inhibition came to 58% on Cannabinoid receptor 2 [5] and 0% against Cannabinoid receptor 1 [6]. The EC50 on Cannabinoid receptor 2 [7] was 213 nM.

`Cc1cc(O)c2cc(Cc3ccccc3C)c(=O)oc2c1`: the Ki on Cannabinoid receptor 2 [1] and on Cannabinoid receptor 1 [2] was greater than 10000 nM each time. Besides, the inhibition at Cannabinoid receptor 1 [3] came to 34%; on Cannabinoid receptor 2 [4], 38%.

Take `CCCCCc1cc(O)c2cc(Cc3ccccc3O)c(=O)oc2c1`: the Ki on Cannabinoid receptor 2 [1] was found to be 4800 nM; at Cannabinoid receptor 1 [2] it was 9820 nM. Besides, the inhibition worked out at 0% at Cannabinoid receptor 2 [5] and 109% on Cannabinoid receptor 1 [6].

On to `CCCCCc1cc(OC)c2cc(Cc3ccccc3OC)c(=O)oc2c1`, for which the Ki worked out at 49 nM on Cannabinoid receptor 2 [1] and 32 nM on Cannabinoid receptor 1 [2]. The inhibition stood at 106% on Cannabinoid receptor 2 [5] and 93% at Cannabinoid receptor 1 [6]. The EC50 is 56 nM at Cannabinoid receptor 1 [8] and 14 nM at Cannabinoid receptor 2 [7].

The values above are taken from ChEMBL document CHEMBL2176868, “7-Alkyl-3-benzylcoumarins: a versatile scaffold for the development of potent and selective cannabinoid receptor agonists and antagonists” (J Med Chem, 2012).
